# ASAP1 GAP inh = blocks human ASAP1-stimulated Arf1 GTP hydrolysis. actives 0.19% (n = 360,000). GDP FP detection. inhibition, % at 16.5 µM. Q9ULH1; in the data active = inhibition above about 25%;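 also: 0% = vehicle with enzyme and substrate and 100% = no enzyme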
# ARFGAP1 inh = rat ARFGAP1 inhibition. Arfgap1-stimulated ARF1 GTP hydrolysis, GDP FP detection. inhibition, % at 16.5 µM. AID 651572. actives 0.26% (n = 360,000);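 active = inhibition above a per-plate limit, mean inhibition of low control wells plus 3 SD, cut at about 25% in these data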;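 also: 0% = DMSO wells with enzyme and 100% = wells lacking Arfgap1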
# Target sequence (Q62848 1-136 limits assumed): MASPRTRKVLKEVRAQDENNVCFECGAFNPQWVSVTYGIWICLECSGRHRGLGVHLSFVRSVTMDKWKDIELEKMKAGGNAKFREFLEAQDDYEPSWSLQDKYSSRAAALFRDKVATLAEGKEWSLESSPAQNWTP
#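 system = rat Arfgap1 catalytic domain, aa 1-136 | technique = FP, GDP Alexa 633 tracer displaced from anti-GDP antibody, 620/688 nm | compound = one concentration, 16.5 µM, DMSO 1.26% | medium = HEPES-based buffer, pH 7.5 | timing = compound-enzyme preincubation 20 min, reaction 120 min, detection 60 min, 25 °C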
# Granule exo inh = blocks lytic granule exocytosis; TALL-104 LAMP-1 surface exposure, flow cytometry; cells stimulated with thapsigargin and PMA; inhibition, % at 10 µM; actives 0.66% (n = 360,000); AID 651702;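 active = inhibition above about 55%, limit read from the data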
# CendR NRP1 mod = modulators of CendR peptide binding to human neuropilin-1; actives 0.85% (n = 360,000); inhibition, % at 25 µM; FAM-RPARPAR peptide binding to NRP-1, fluorescence polarization;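 active = inhibition or corrected inhibition above about 18%, plus a signal ratio from 0.5 to 1.5, limit read from the data, passing the limit was not always enough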
# V-ATPase pHluor = regulators of yeast V-ATPase proton transport; S. cerevisiae, pHLuorin cytosolic pH fluorescence; actives 0.37% (n = 350,000); response, % at 10 µM; in the data active = response mostly above about 7.3%, no sharp cut-off; inactive = mostly below about 5.4%; also: actives read high
# ARFGAP1 inh conf = rat ARFGAP1 inhibition, confirmed; ARFGAP1-stimulated ARF1 GTP hydrolysis, GDP tracer FP; shares compounds with ARFGAP1 inh; actives 30% (n = 890); inhibition, % at 16.5 µM;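 active = average inhibition over triplicates above the hit cutoff set in the earlier primary screen, cut at about 25% in these data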;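 also: 0% = Arfgap1 plus ARF1-GTP with DMSO and 100% = wells lacking Arfgap1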
# Target sequence (Q62848 whole entry, looked up): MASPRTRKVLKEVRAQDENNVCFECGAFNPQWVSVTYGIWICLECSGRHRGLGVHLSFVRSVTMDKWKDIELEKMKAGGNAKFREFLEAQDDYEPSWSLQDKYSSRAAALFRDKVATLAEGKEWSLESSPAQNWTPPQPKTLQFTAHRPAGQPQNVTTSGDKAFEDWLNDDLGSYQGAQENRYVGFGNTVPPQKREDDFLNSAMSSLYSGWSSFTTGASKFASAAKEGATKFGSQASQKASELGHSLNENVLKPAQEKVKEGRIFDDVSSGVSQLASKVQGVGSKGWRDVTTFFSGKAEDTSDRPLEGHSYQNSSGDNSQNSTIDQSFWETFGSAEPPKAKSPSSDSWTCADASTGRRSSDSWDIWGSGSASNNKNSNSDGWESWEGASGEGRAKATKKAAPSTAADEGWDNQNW
# Exocytosis CP01 = blocks lytic granule exocytosis; shares compounds with Granule exo inh; TALL-104 cells, LAMP-1 externalization, flow cytometry; stimulated with PMA plus thapsigargin; inhibition, % at 10 µM; actives 11% (n = 1,500); AID 651954; in the data active = inhibition above about 60%;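 also: 0% = stimulated vehicle wells and 100% = unstimulated wells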
# The depositor's hits bear a star; x = not tested or not shown. This is a sample that favours compounds with a hit; in the whole collection about 2.2% have one here.
SMILES,ASAP1 GAP inh,ARFGAP1 inh,Granule exo inh,CendR NRP1 mod,V-ATPase pHluor,ARFGAP1 inh conf,others
O=C(C(=O)N1CCC(CNC(=O)C2COc3ccccc3O2)CC1)c1cc2ccccc2o1 (centres undefined),0,9,x,x,x,x,
O=C(COc1ccc(Cl)cc1Cl)NCCSc1ccc(Cl)cc1,4,29*,4,18,-3,-2,
O=C(NC(=S)Nc1ccc2c(c1)OCCO2)c1ccccc1,-7,25*,3,13,1,2,
OC(CNCCC1C=Nc2ccccc21)Cn1c2ccc(Cl)cc2c2cc(Cl)ccc21 (centres undefined),13,28*,71*,5,7,42*,Exocytosis CP01=12
Cc1ccccc1CSCC(=O)NC(=O)NCc1ccco1,10,12,2,-10,3,x,
COC(=O)[C@H](N[C@H](/C=C/c1ccccc1)[C@@H](O)Cc1ccccc1)c1ccccc1,-2,4,x,x,x,x,
O=C(Cc1cccs1)Nc1cccc(-c2nc3cc4ccccc4cc3[nH]2)c1,16,25*,66*,-4,-2,25*,Exocytosis CP01=21
COC(=O)C1=C(C)N(Cc2ccccc2C(F)(F)F)C(=NCC2CC2)NC1CCc1ccccc1 (centres undefined),14,2,x,x,x,x,
Cn1c(SCC(=O)NCCNC(=O)CSc2nnc(C(F)(F)F)n2C)nnc1C(F)(F)F,-9,4,-4,0,-1,x,
NC(=O)c1ccc(NC(=O)COC(=O)/C=C/c2cn(-c3ccccc3)nc2-c2cccnc2)cc1,12,30*,-4,-130,-1,46*,
Cc1ccccc1Nc1cc2ccccc2c(=O)[nH]1,x,x,1,-3,-4,x,
Cc1ccc(S(=O)(=O)CCC(=O)N(CCCN2CCOCC2)c2nc3ccccc3s2)cc1,-8,4,65*,3,-1,x,Exocytosis CP01=-8
Clc1cccc(CN2CCN(Cc3ccco3)CC2)c1,2,25*,-13,10,7,-5,
COc1ccccc1-c1oc2ccccc2c1-c1ccc2cc[nH]c2c1,10,26*,3,15,2,12,
CC(=O)Nc1ccc(NC(=S)NC(=O)/C=C/c2ccco2)cc1,-2,9,0,-40,6,x,
Cc1cc(N2CCN(CC(C)(C)O)C[C@@H]2C)ccc1N1CCN(CC(C)(C)O)[C@H](C)C1,6,-1,x,x,x,x,
OC(c1cccc(Cl)c1)c1nc(-c2csc3ccccc23)cs1 (centres undefined),6,25*,-1,-19,x,9,
COC(=O)C1=C(C)N(Cc2ccccc2C(F)(F)F)C(=NCc2ccc(OC)cc2)NC1CCc1ccccc1 (centres undefined),-7,0,x,x,x,x,
CC1(C)O[C@@H](CC(=O)O)[C@]23CO[C@H](C(=O)[C@]4(C)C2CC[C@@]2(C)[C@H](c5ccoc5)OC(=O)C5O[C@]524)[C@@H]13 (some centres undefined),18,3,0,-11,-4,x,
CN(Cc1ccco1)C(=O)[C@@H](Cc1ccccc1)NC(=O)[C@H]1O[C@@H](n2ccc(=O)[nH]c2=O)[C@H](O)[C@@H]1O,-3,-4,x,x,x,x,
CCN1CCN(c2ccc(S(=O)(=O)N3CCOCC3)cc2NC(=O)/C=C/c2ccc([N+](=O)[O-])cc2)CC1,13,37*,13,1,3,37*,
O=C(Nc1nc2ccc(SC(F)F)cc2s1)c1ccc(NS(=O)(=O)c2ccc(F)c(F)c2)cc1,19,26*,76*,-1,-4,30*,Exocytosis CP01=104*
CCc1ccc(NC(=O)CSc2nnnn2-c2cccnc2)cc1,-3,4,-1,-1,-1,x,
COc1ccc(C)cc1NC(=O)c1nn(-c2ccccc2)cc1OC,13,7,100*,-5,-7,x,Exocytosis CP01=-1
Clc1cccc(Nc2nc(-c3ccncc3)nc3ccccc23)c1,8,39*,44,-22,2,50*,
SMILES,ASAP1 GAP inh,ARFGAP1 inh,Granule exo inh,CendR NRP1 mod,V-ATPase pHluor,ARFGAP1 inh conf,others
C=CCc1ccc(O)c(-c2ccc(O)c(CC=C)c2)c1,14,36*,4,0,0,11,
O=C(O)c1ccc(Cn2cnc3scc(-c4ccccc4)c3c2=O)cc1,12,25*,-4,10,-4,1,
CC(C)Cn1c(N)c(S(=O)(=O)c2cccs2)c2nc3ccccc3nc21,-10,27*,80*,7,2,-3,Exocytosis CP01=-11
CS(=O)(=O)Nc1cccc(C2=NN(S(=O)(=O)c3ccccc3)C(c3ccco3)C2)c1 (centres undefined),-7,32*,0,-17,0,-6,
COc1cccc(C=NNC(=O)c2ccncc2)c1O,-6,6,18,-3,1,x,
COC(=O)c1cc2c(c3c4cc(F)ccc4n(S(=O)(=O)c4ccc(C)cc4)c13)C(=O)N(Cc1ccccc1OC)C2,9,16,x,x,x,x,
Cn1ccc2c(-c3cncc4ccccc34)cc3c(c21)C1CCC3C1 (centres undefined),1,32*,-2,17,x,-3,
CCN1CCN(c2ccc(S(=O)(=O)N3CCOCC3)cc2NC(=O)c2cccc([N+](=O)[O-])c2)CC1,5,0,2,1,0,x,
CC(=O)Nc1ccc(SC(Sc2ccc(NC(C)=O)cc2)c2ccccc2)cc1,16,30*,2,7,-5,19,
O=C(c1ccc([N+](=O)[O-])cc1)N1CCN(c2ncccn2)CC1,3,5,9,-1,-2,x,
Nc1nc(/C=C/c2cccnc2)nc(-c2ccccc2O)n1,12,37*,7,-4,0,25*,
Cc1ccc(CN2C(=O)c3ccccc3C2C(=O)NCC2CCCO2)cc1 (centres undefined),3,0,0,9,-1,x,
O=C1NC(=O)/C(=C\c2ccc(OCc3cccc([N+](=O)[O-])c3)cc2)N1,22,49*,1,0,-1,86*,
O=C(Nc1cccc(-c2csc(Nc3cccc(C(F)(F)F)c3)n2)c1)c1ccccc1,8,25*,75*,-6,0,18,Exocytosis CP01=-8
COc1ccc(-n2c(-c3ccc(Cl)cc3)c[n+]3c2CCc2ccccc2-3)cc1,6,2,1,4,0,x,
CCN1CCN(c2ccc(S(=O)(=O)N3CCOCC3)cc2NC(=O)/C=C/c2ccc(OC)cc2OC)CC1,21,33*,12,-12,3,23,
CCOc1cc(/C=C2\CN(C)C/C(=C\c3ccc(O)c(OCC)c3)C2=O)ccc1O,5,2,48,10,5,x,
NNC(=O)c1ccc(CSc2cccc3cccnc23)cc1,-13,6,-1,2,2,x,

# Screens from PubChem BioAssay.
